Where two headings read alike, the source gives them in different places.
Experiments:
rhesus monkeys = experiment: Rhesus monkeys with spontaneous hyperlipidemia, efficacy and safety; format: in vivo, rhesus monkey; conditions: 2 weeks; 326E 20 mg/kg, atorvastatin 2.4 mg/kg
ApoE-/- mice = experiment: Western diet-induced atherosclerosis in ApoE-/- mice; format: in vivo, mouse; conditions: 24 weeks once daily oral
How it was run: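 Male ApoE−/− mice were started at 6–8 weeks on a high-fat, high-cholesterol diet for 23–24 weeks, with oral compound dosing. Whole aortas were stained with Sudan IV for plaque, and plasma hsCRP was measured. For hepatic cholesterol, liver lipid residue was resuspended in ethanol with 1% Triton X-100 and assayed with commercial kits.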

[1] = rat plasma; ref a previous study; cited from earlier work
primary hepatocytes = experiment: In vitro cholesterol efflux and Abcg5/8 expression; format: cell-based, mouse; conditions: 3H-cholesterol, 12 h; BA 50 μmol/L
How it was run: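 For Abcg5/Abcg8 mRNA, primary mouse hepatocytes were treated 24 h with 50 μmol/L test compound plus 15 μg/mL cholesterol in 420 μg/mL M-β-CD. For efflux, cells were loaded 12 h with 0.5 μCi/mL 3H-cholesterol plus cholesterol, washed, then given 12.5–50 μmol/L compound with 15 μg/mL cholesterol in serum-free medium for 12 h at 37 °C. 3H in medium and NaOH lysate was counted; T0901317 (1 μmol/L) served as positive control.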

[2] = tested on: hypercholesterolemia patients; conditions: at 12 weeks, with maximally tolerated statin therapy; cited from earlier work
[3] = monkey plasma; ref a previous study; cited from earlier work
[4] = human plasma; ref a previous study; cited from earlier work
[5] = mouse plasma; ref a previous study; cited from earlier work
HCD mice = experiment: In vivo cholesterol efflux in HCD mice; parameters: species or system C57BL/6J mice; conditions: oral 30 mg/kg for 7 days
golden hamsters = experiment: HFHC diet-induced hyperlipidemia in golden hamsters; format: in vivo, golden hamster; conditions: 2 weeks; 326E 15 and 30 mg/kg, BA 30 mg/kg; vs vehicle
[6] = tested on: primary mouse hepatocytes; experiment: Glucose output; format: cell-based; conditions: 6 h, pyruvate 2 mmol/L and lactate 20 mmol/L; compared to BA
How it was run: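 Primary hepatocytes from male C57BL/6J mice were treated with the test compound for 6 h in gluconeogenic medium with pyruvate (2 mmol/L) and lactate (20 mmol/L), with or without 4.0 mmol/L l-glutamine. Glucose output into the medium was measured and normalized to the DMSO group; n = 4.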

[7] = tested on: mouse primary hepatocytes; experiment: In vitro de novo lipogenesis in primary hepatocytes; format: cell-based; conditions: 24 h treatment; compared with BA
How it was run: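 Hepatocytes came from 8–12-week male C57BL/6J mice by Percoll purification and were kept in Hepato ZYME-SFM with 2 mmol/L l-glutamine and antibiotics at 6 × 10^5 cells/well. Treated either 24 h with 0.1 μCi/well [1,2-14C]-acetate during the last 4 h, or 4 h with the label present. 14C in fatty acids and cholesterol was extracted and scintillation-counted, then normalized to DMSO; n = 3–4.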

Structure (SMILES): CC(C)c1c(C(=O)Nc2ccccc2)c(-c2ccccc2)c(-c2ccc(F)cc2)n1CC[C@@H](O)C[C@@H](O)CC(=O)O [atorvastatin, Atorvastatin]
- body weight during treatment (rhesus monkeys): unchanged

Structure (SMILES): CC(C)(CCCCCC(O)CCCCCC(C)(C)C(=O)O)C(=O)O [BA, Bempedoic acid]
- hepatic cholesterol content reduced compared to vehicle (ApoE-/- mice): 37%
- aortic plaques reduced (ApoE-/- mice; 326E 15, 30, 60 mg/kg, BA 30 mg/kg): 33.4%
- in vitro plasma protein-binding rate [1]: 95%–98
- cholesterol efflux into the cell culture medium (primary hepatocytes): markedly promoted cholesterol efflux
- placebo-adjusted decrease from baseline in LDL-C [2]: 16.5%
- in vitro plasma protein-binding rate [3]: 95%–98
- in vitro plasma protein-binding rate [4]: 95%–98
- in vitro plasma protein-binding rate [5]: 95%–98
- hepatic cholesterol content (HCD mice): significantly reduced hepatic cholesterol content
- body weight (golden hamsters): significantly decreased

Structure (SMILES): CC(C)(CCCCC=CCCCCCC(C)(C)C(=O)O)C(=O)O [326F]
- cumulative glucose production [6]: reduced with a greater tendency
- incorporation of [1,2-14C]-acetate into fatty acids and cholesterol [7]: dose-dependent lipogenesis inhibition

From publication PMC9979192 (Acta Pharmaceutica Sinica. B, 2022)
